Experimental data as given in paper PMC5503476 (Bioorganic & medicinal chemistry letters, 2017).
Values after ≈ are worked out from the molar mass of the structure shown.

Experiments:
[1] = Aqueous solubility by HPLC-UV; type: physicochemical
NL4-3 variant E138K = type: cell-based, HIV-1
wild-type HIV-1 (NL4-3) = test: Anti-HIV activity against wild-type HIV-1; type: cell-based; conditions: Human immunodeficiency virus 1, NL43, TZM-bl, read-out: EC50 NL4-3
How it was run: (§1)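 Wild-type HIV-1 NL4-3 and the E138K+M184I resistant strain were tested in parallel in TZM-bl cells, with a reference NNRTI alongside. EC50 was read from luciferase reporter gene expression. New analogues were tested up to 100 ng/mL, with at least three experiments (n = 3). Fold change is the resistant-strain EC50 divided by the wild-type EC50.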

[2] = tested on: NL4-3 variant E138K+M184I; type: cell-based, HIV-1
How it was run: as §1

Cytotoxicity = type: cell-based; conditions: human, TZM-bl cells
[3] = Human plasma stability assay; type: in vitro ADME
[4] = 0.01 M HCl, pH 2, aqueous with cosolvent or surfactant or cyclodextrin
[5] = EC50(resistant viral strain)/EC50(wild-type viral strain)

SMILES	solubility kinetic at 4 h [1, 4] [µg/mL]	Resistance fold change (FC) E138K (NL4-3 variant E138K; [5])	EC50 (NL4-3 variant E138K; Human immunodeficiency virus 1, NL43, TZM-bl, read-out: EC50 E138K) [nM]	EC50 (wild-type HIV-1 (NL4-3)) [nM]	Resistance fold change (FC) E138K+M184I [2, 5]	EC50 ([2]; Human immunodeficiency virus 1, NL43, TZM-bl, read-out: EC50 E138K+M184I) [nM]	CC50 (Cytotoxicity) [nM]	solubility kinetic at 4 h ([1]; phosphate buffer, pH 7.4, aqueous with cosolvent or surfactant or cyclodextrin) [µg/mL]	half-life at 10 μg/mL [3] [h]
Cc1cc(/C=C/C#N)cc(C)c1Nc1ccnc(Nc2ccc(C#N)cc2)n1 [compound 2, rilpivirine, reference compound]	86.8 (≈ 237 µM)								
Cc1cc(/C=C/C#N)cc(C)c1Oc1cc(Nc2ccc(C#N)cc2)c(N)cc1C(N)=O [compound 3]	2.09 (≈ 4.94 µM)	1.9	3.55 ± 0.64	1.82 ± 0.57	1.9	3.55 ± 1.02	> 23600	0.63 (≈ 1.49 µM)	
CC(C)NCC(O)COc1cccc2ccccc12 (stereo not shown) [propranolol]									80
